{"data": "Results pooled from the literature", "PIK3CA": "Phosphatidylinositol 4,5-bisphosphate 3-kinase catalytic subunit alpha isoform (PIK3CA, Homo sapiens, UniProt P42336)", "PIK3CA E545A": "Phosphatidylinositol 4,5-bisphosphate 3-kinase catalytic subunit alpha isoform (PIK3CA, Homo sapiens, UniProt P42336, E545A)", "PIK3CA M1043I": "Phosphatidylinositol 4,5-bisphosphate 3-kinase catalytic subunit alpha isoform (PIK3CA, Homo sapiens, UniProt P42336, M1043I)", "PIK3CA Q546K": "Phosphatidylinositol 4,5-bisphosphate 3-kinase catalytic subunit alpha isoform (PIK3CA, Homo sapiens, UniProt P42336, Q546K)", "PIK3CA C420R": "Phosphatidylinositol 4,5-bisphosphate 3-kinase catalytic subunit alpha isoform (PIK3CA, Homo sapiens, UniProt P42336, C420R)", "PIK3CA H1047L": "Phosphatidylinositol 4,5-bisphosphate 3-kinase catalytic subunit alpha isoform (PIK3CA, Homo sapiens, UniProt P42336, H1047L)", "PIK3CA H1047Y": "Phosphatidylinositol 4,5-bisphosphate 3-kinase catalytic subunit alpha isoform (PIK3CA, Homo sapiens, UniProt P42336, H1047Y)", "PIK3CA E545K": "Phosphatidylinositol 4,5-bisphosphate 3-kinase catalytic subunit alpha isoform (PIK3CA, Homo sapiens, UniProt P42336, E545K)", "PIK3CA E542K": "Phosphatidylinositol 4,5-bisphosphate 3-kinase catalytic subunit alpha isoform (PIK3CA, Homo sapiens, UniProt P42336, E542K)"}
{"SMILES": "COc1cnc(Nc2cccc(S(N)(=O)=O)c2)nc1N1CCN(c2ccccc2)CC1", "target": "PIK3CA", "observed": "binding", "method": "competition with immobilised ligand", "tested at": "1 µM", "remaining binding [%]": 98}
{"SMILES": "O=C(NCCCN1CCOCC1)c1ccc(Nc2nccc(-c3cc4ccccc4s3)n2)cc1", "target": "PIK3CA", "observed": "binding", "method": "competition with immobilised ligand", "tested at": "1 µM", "remaining binding [%]": 93}
{"SMILES": "CC1=C(C#N)[C@@H](c2ccc3[nH]nc(C)c3c2)C(C#N)=C(c2ccc(Cl)cc2)N1", "target": "PIK3CA E545A", "observed": "cell-free assay", "method": "competition with immobilised ligand", "tested at": "1 µM", "remaining binding [%]": 75.4}
{"SMILES": "C=CC(=O)N1CCC(C(=O)NCC(=O)N2CCN(c3nc(-c4cnc(N)nc4C(F)F)nc(N4CCOCC4)n3)CC2)CC1", "target": "PIK3CA M1043I", "observed": "binding", "method": "competition with immobilised ligand", "tested at": "1 µM", "remaining binding [%]": 0}
{"SMILES": "c1cncc(-c2cccc(Nc3nccc(NC4CCCCC4)n3)c2)c1", "target": "PIK3CA Q546K", "observed": "binding", "method": "competition with immobilised ligand", "tested at": "10 µM", "remaining binding [%]": 100}
{"SMILES": "CCN1CCN(Cc2ccc(C(=O)Nc3ccc(C)c(Oc4ccc5c(c4)CC(=O)N5)c3)cc2C(F)(F)F)CC1", "target": "PIK3CA M1043I", "observed": "binding", "method": "competition with immobilised ligand", "tested at": "1 µM", "remaining binding [%]": 100}
{"SMILES": "C[C@H](NC(=O)c1cnc2n1[C@](C)(Cc1ccc(C#N)cc1)C(=O)N2c1cc(Cl)c(F)c(Cl)c1)C(=O)NC1(c2ccccn2)CC1", "target": "PIK3CA C420R", "observed": "cell-free assay", "method": "competition with immobilised ligand", "tested at": "1 µM", "remaining binding [%]": 93}
{"SMILES": "COc1ccnn2ncc(-c3ccnc(N(C)C)n3)c12", "target": "PIK3CA H1047L", "observed": "binding", "tested at": "1 µM", "remaining binding [%]": 76}
{"SMILES": "Cc1c[nH]c2nccc(Oc3c(F)cc(Nc4cc(Cl)nc(N)n4)cc3F)c12", "target": "PIK3CA E545A", "observed": "cell-free assay", "method": "competition with immobilised ligand", "tested at": "0.1 µM", "remaining binding [%]": 88}
{"SMILES": "C[C@@H](c1ccc(-n2cnc3c(N)ncnc32)cc1)N1CCc2nn(C)c(Cc3ccccc3)c2C1=O", "target": "PIK3CA Q546K", "observed": "binding", "method": "competition with immobilised ligand", "tested at": "0.1 µM", "remaining binding [%]": 77}
{"SMILES": "CN(CCCC(F)(F)F)c1nccc(-c2cnn3ncccc23)n1", "target": "PIK3CA M1043I", "observed": "binding", "tested at": "1 µM", "remaining binding [%]": 100}
{"SMILES": "CN1CCN(c2ccc(Nc3nccc(-c4cccc([N+](=O)[O-])c4)n3)cc2C(F)(F)F)CC1", "target": "PIK3CA C420R", "observed": "binding", "tested at": "10 µM", "remaining binding [%]": 53}
{"SMILES": "CC1CCCN1c1nccc(-c2cnn3ncccc23)n1 (centres unmarked)", "target": "PIK3CA", "observed": "binding", "tested at": "1 µM", "remaining binding [%]": 100}
{"SMILES": "Cc1c(C(=O)O)cc(-c2ccc(C3CCNCC3)cc2)c2ccc(-c3ccc(C(F)(F)F)cc3)cc12", "target": "Phosphatidylinositol 4,5-bisphosphate 3-kinase catalytic subunit alpha isoform (PIK3CA, Homo sapiens, UniProt P42336, I800L)", "observed": "cell-free assay", "method": "competition with immobilised ligand", "tested at": "1 µM", "remaining binding [%]": 100}
{"SMILES": "Nc1ncc2c(n1)-c1c([nH]c3ccc(C#CC4CC4)cc13)CCCC2", "target": "PIK3CA", "observed": "binding", "method": "competition with immobilised ligand", "tested at": "1 µM", "remaining binding [%]": 90}
{"SMILES": "O=C(NCCCN1CCOCC1)c1ccc(Nc2ncc(Cl)c(-c3ccc(Cl)s3)n2)cc1", "target": "PIK3CA", "observed": "binding", "method": "competition with immobilised ligand", "tested at": "1 µM", "remaining binding [%]": 100}
{"SMILES": "COc1cnc(Nc2cccc(S(N)(=O)=O)c2)nc1N1CCN(c2ccccc2)C(=O)C1", "target": "PIK3CA H1047Y", "observed": "binding", "method": "competition with immobilised ligand", "tested at": "1 µM", "remaining binding [%]": 81}
{"SMILES": "Cc1cnc(Nc2ccc(C(=O)N3CCC(N4CCCC4)CC3)cc2)nc1-c1cc2ccccc2s1", "target": "PIK3CA E545A", "observed": "binding", "method": "competition with immobilised ligand", "tested at": "1 µM", "remaining binding [%]": 77}
{"SMILES": "O=C(Nc1c[nH]nc1C(=O)NC1CCNCC1)c1cc(F)cc(F)c1", "target": "PIK3CA C420R", "observed": "binding", "method": "competition with immobilised ligand", "tested at": "1 µM", "remaining binding [%]": 100}
{"SMILES": "CNC(=O)[C@@H]1CC[C@@H](n2c(-c3ccc4cnccc4c3)nc3ccc(C(=O)NCc4cccc(C(N)=O)c4)cc32)C1", "target": "PIK3CA C420R", "observed": "binding", "method": "competition with immobilised ligand", "tested at": "1 µM", "remaining binding [%]": 90}
{"SMILES": "NS(=O)(=O)c1cc(NC(=O)C2(c3ccccc3Cl)CC2)ccc1Oc1cccc(Cl)c1", "target": "PIK3CA", "observed": "cell-free assay", "method": "competition with immobilised ligand", "tested at": "1 µM", "remaining binding [%]": 100}
{"SMILES": "CN(C)c1ncc(F)c(-c2cnn3ncccc23)n1", "target": "PIK3CA E545K", "observed": "binding", "tested at": "1 µM", "remaining binding [%]": 63}
{"SMILES": "CN1CCN(c2ccc(Nc3nccc(-c4ccccc4)n3)cc2C(F)(F)F)CC1", "target": "PIK3CA E545A", "observed": "binding", "tested at": "10 µM", "remaining binding [%]": 100}
{"SMILES": "FC(F)(F)c1ccc2c(c1)nc(-c1cccnc1)n2C1CC1", "target": "PIK3CA M1043I", "observed": "cell-free assay", "method": "competition with immobilised ligand", "tested at": "1 µM", "remaining binding [%]": 100}
{"SMILES": "O=C(c1ccc(Nc2nccc(-c3cc4ccccc4s3)n2)cc1)N1CCC(N2CCCC2)CC1", "target": "PIK3CA E542K", "observed": "binding", "method": "competition with immobilised ligand", "tested at": "1 µM", "remaining binding [%]": 99}
{"SMILES": "COc1ncc2cc3ccccc3nc2c1C#N", "target": "PIK3CA Q546K", "observed": "cell-free assay", "method": "competition with immobilised ligand", "tested at": "5 µM", "remaining binding [%]": 99}
{"SMILES": "O=C(NCC1CCOCC1)c1n[nH]cc1NC(=O)c1c(F)cccc1F", "target": "PIK3CA H1047L", "observed": "binding", "method": "competition with immobilised ligand", "tested at": "1 µM", "remaining binding [%]": 74}
{"SMILES": "F[C@@H]1CCN(c2nccc(-c3cnn4ncccc34)n2)C1", "target": "PIK3CA Q546K", "observed": "binding", "tested at": "1 µM", "remaining binding [%]": 55}
{"SMILES": "CS(=O)(=O)N1CCCC(NC(=O)[C@H](CCC2CCCCC2)NC(=O)c2ccc(CNc3ncnc4c3nnn4-c3ccccc3)cc2)C1 (some centres unmarked)", "target": "PIK3CA E545K", "observed": "cell-free assay", "method": "competition with immobilised ligand", "tested at": "0.1 µM", "remaining binding [%]": 53}
{"SMILES": "N[C@H]1CCN(c2nccc(-c3cnn4ncccc34)n2)C1", "target": "PIK3CA E542K", "observed": "binding", "tested at": "1 µM", "remaining binding [%]": 83}
{"SMILES": "CC(C)CC(=O)N1CCc2nc(-c3ccc(Br)cc3)nc(N(C)Cc3ccccc3)c2C1", "target": "PIK3CA E542K", "observed": "cell-free assay", "method": "competition with immobilised ligand", "tested at": "0.1 µM", "remaining binding [%]": 100}
{"SMILES": "O=C(c1ccc(Nc2ncc(Cl)c(-c3ccc(Cl)s3)n2)cc1)N1CCC(N2CCCC2)CC1", "target": "PIK3CA H1047Y", "observed": "binding", "method": "competition with immobilised ligand", "tested at": "1 µM", "remaining binding [%]": 100}
